Results reported in ChEMBL document CHEMBL1649311, “A clinical isolate of Candida albicans with mutations in ERG11 (encoding sterol 14alpha-demethylase) and ERG5 (encoding C22 desaturase) is cross resistant to azoles and amphotericin B” (2010).
Converted amounts (≈) assume the structure as drawn.

Key:
Candida albicans [1] = experiment: Ratio of MIC for Candida albicans isolate 108 harboring erg11 and erg5 double mutant to MIC for Candida albicans isolate 6 expressing wild type erg11 and erg 5 enzyme; type: functional
Candida albicans [2] = experiment: Ratio of MIC for Candida albicans isolate 108 harboring erg11 and erg5 double mutant to MIC for Candida albicans isolate 177 expressing wild type erg11 and erg 5 enzyme; type: functional
Candida albicans [3] = experiment: Ratio of MIC for Candida albicans isolate 108 harboring erg11 and erg5 double mutant to MIC for Candida albicans isolate14 expressing wild type erg11 and erg 5 enzyme; type: functional
Candida albicans [4] = experiment: Antifungal activity against Candida albicans isolate 14 after 48 hrs by Etest; conditions: isolate 14, 48 h
Candida albicans [5] = experiment: Antifungal activity against Candida albicans isolate 108 harboring erg11 and erg5 double mutant after 48 hrs by Etest; type: functional; conditions: isolate 108, 48 h
Candida albicans [6] = experiment: microbe, parasite or virus in culture; conditions: isolate 177, 48 h
Candida albicans [7] = experiment: Antifungal activity against Candida albicans isolate 6 after 48 hrs by Etest; conditions: isolate 6, 48 h
Candida albicans [8] = experiment: Effect on sterol composition in Candida albicans isolate 108 harboring erg11 and erg5 double mutant assessed as lanosterol level after 2 hrs by gas chromatography; type: functional; design: concentration or dose not given beside the values
Candida albicans [9] = experiment: Antifungal activity against Candida albicans isolate 14 after 48 hrs by broth microdilution method; type: functional; conditions: isolate 14, 48 h
Procedure, shortened: (§1)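 CLSI M27-A2 broth dilution in RPMI 1640 buffered with 0.165 M MOPS (pH 7), 37°C, for azoles (fluconazole, voriconazole, itraconazole, ketoconazole, clotrimazole). For amphotericin B, the MIC is the lowest concentration with complete growth inhibition.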

Candida albicans [10] = experiment: Effect on sterol composition in Candida albicans isolate 108 harboring erg11 and erg5 double mutant assessed as ergosta 5,7-dienol level after 2 hrs by gas chromatography; type: functional; design: concentration or dose not given beside the values
Candida albicans [11] = experiment: Effect on sterol composition in Candida albicans isolate 108 harboring erg11 and erg5 double mutant eburicol level after 2 hrs by gas chromatography; type: functional; design: concentration or dose not given beside the values
Candida albicans [12] = experiment: Antifungal activity against Candida albicans isolate 6 after 48 hrs by broth microdilution method; type: functional; conditions: isolate 6, 48 h; procedure, shortened: as §1
Candida albicans [13] = experiment: Effect on sterol composition in Candida albicans isolate 14 expressing wild type erg11 and erg5 assessed as 14 -Methylergosta-8,24(28)-dien-3beta,6alpha-diol level after 2 hrs by gas chromatography; type: functional; design: concentration or dose not given beside the values
Candida albicans [14] = experiment: Antifungal activity against Candida albicans isolate 108 harboring erg11 and erg5 double mutant after 48 hrs by broth microdilution method; type: functional; conditions: isolate 108, 48 h; procedure, shortened: as §1
Candida albicans [15] = experiment: Effect on sterol composition in Candida albicans isolate 108 harboring erg11 and erg5 double mutant assessed as 14 -Methylergosta-8,24(28)-dien-3beta,6alpha-diol level after 2 hrs by gas chromatography; type: functional
Candida albicans [16] = experiment: Effect on sterol composition in Candida albicans isolate 14 expressing wild type erg11 and erg5 assessed as ergosterol level after 2 hrs by gas chromatography; type: functional; design: concentration or dose not given beside the values
Candida albicans [17] = experiment: Effect on sterol composition in Candida albicans isolate 108 harboring erg11 and erg5 double mutant assessed as obtusifoliol level after 2 hrs by gas chromatography; type: functional; design: concentration or dose not given beside the values
Candida albicans [18] = experiment: Effect on sterol composition in Candida albicans isolate 14 expressing wild type erg11 and erg5 assessed as obtusifoliol level after 2 hrs by gas chromatography; type: functional; design: concentration or dose not given beside the values
Candida albicans [19] = experiment: Antifungal activity against Candida albicans isolate 177 after 48 hrs by broth microdilution method; type: functional; conditions: isolate 177, 48 h; procedure, shortened: as §1
Candida albicans [20] = experiment: Effect on sterol composition in Candida albicans isolate 14 expressing wild type erg11 and erg5 assessed as lanosterol level after 2 hrs by gas chromatography; type: functional
Candida albicans [21] = experiment: Effect on sterol composition in Candida albicans isolate 108 harboring erg11 and erg5 double mutant assessed as zymosterol level after 2 hrs by gas chromatography; type: functional
Candida albicans [22] = experiment: Effect on sterol composition in Candida albicans isolate 14 expressing wild type erg11 and erg5 assessed as eburicol level after 2 hrs by gas chromatography; type: functional
Candida albicans [23] = experiment: Antifungal activity against Candida albicans isolate 6 after 48 hrs by broth microdilution method in presence of 10 uM of efflux pump inhibitor FK506; type: functional
Procedure, shortened: (§2)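 Doubling dilutions of azole with a fixed 10 μM FK506 in microtiter wells in MOPS-buffered RPMI 1640 (pH 7). Read visually after 48 h at 37°C. The MIC is the lowest azole concentration giving at least 80% growth inhibition versus control wells.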

Candida albicans [24] = experiment: Antifungal activity against Candida albicans isolate 177 after 48 hrs by broth microdilution method in presence of 10 uM of efflux pump inhibitor FK506; type: functional; conditions: isolate 177, 48 h; procedure, shortened: as §2
Candida albicans [25] = experiment: Effect on sterol composition in Candida albicans isolate 108 harboring erg11 and erg5 double mutant assessed as 14alpha-Methylfecosterol level after 2 hrs by gas chromatography; type: functional
Candida albicans [26] = experiment: Antifungal activity against Candida albicans isolate 108 harboring erg11 and erg5 double mutant after 48 hrs by broth microdilution method in presence of 10 uM of efflux pump inhibitor FK506; type: functional; conditions: isolate 108, 48 h
Procedure, shortened: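 C. albicans clinical isolate grown in RPMI 1640 buffered with 0.165 M MOPS (pH 7). Azole MICs by CLSI M27-A2 broth microdilution, with doubling drug dilutions plus a fixed 10 μM FK506. Plates incubated 48 h at 37°C and read visually. MIC taken as the lowest azole concentration giving at least 80% growth inhibition versus control wells.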

Candida albicans [27] = experiment: Antifungal activity against Candida albicans isolate 14 after 48 hrs by broth microdilution method in presence of 10 uM of efflux pump inhibitor FK506; type: functional; conditions: isolate 14, 48 h; procedure, shortened: as §2
Candida albicans [28] = experiment: Effect on sterol composition in Candida albicans isolate 108 harboring erg11 and erg5 double mutant assessed as 4,14alpha-Dimethylcholesta-8,24-dienol level after 2 hrs by gas chromatography; type: functional
Candida albicans [29] = experiment: Effect on sterol composition in Candida albicans isolate 108 harboring erg11 and erg5 double mutant assessed as 4,4-Dimethylcholesta-8,14,24-trienol level after 2 hrs by gas chromatography; type: functional

Compound `C[C@@H]1[C@H](O)[C@@H](C)/C=C/C=C/C=C/C=C/C=C/C=C/C=C/[C@H](O[C@@H]2O[C@H](C)[C@@H](O)[C@H](N)[C@@H]2O)C[C@@H]2O[C@](O)(C[C@@H](O)C[C@@H](O)[C@H](O)CC[C@@H](O)C[C@@H](O)CC(=O)O[C@H]1C)C[C@H](O)[C@H]2C(=O)O` [AMPHOTERICIN B] has a Ratio (Candida albicans [1]) of 8, a Ratio (Candida albicans [2]) of 8 and a Ratio (Candida albicans [3]) of 8. For the same compound, the MIC (Candida albicans [4]) was 0.25 µg/mL (≈ 0.271 µM), the MIC (Candida albicans [5]) was 4 µg/mL (≈ 4.33 µM) and the MIC (Candida albicans [6]) was 0.25 µg/mL (≈ 0.271 µM). The MIC (Candida albicans [7]) was 0.25 µg/mL (≈ 0.271 µM).
`Clc1ccccc1C(c1ccccc1)(c1ccccc1)n1ccnc1` [CLOTRIMAZOLE] showed an Activity (Candida albicans [8]) of 16.4%, an MIC (Candida albicans [9]) of 0.0625 µg/mL (≈ 0.181 µM) and an Activity (Candida albicans [10]) of 42.6%. It also gave an Activity (Candida albicans [11]) of 8.2%, an MIC (Candida albicans [12]) of 1 µg/mL (≈ 2.9 µM) and an Activity (Candida albicans [13]) of 35%. The MIC (Candida albicans [14]) was 2 µg/mL (≈ 5.8 µM), the Activity (Candida albicans [15]) was 32.8% and the Activity (Candida albicans [16]) was 30%. It also gave an Activity (Candida albicans [17]) of 16.4%, an Activity (Candida albicans [18]) of 35% and an MIC (Candida albicans [19]) of 1 µg/mL (≈ 2.9 µM). It also gave an Activity (Candida albicans [20]) of 35%.
For `OC(Cn1cncn1)(Cn1cncn1)c1ccc(F)cc1F` [FLUCONAZOLE], the Activity (Candida albicans [21]) was 1.4%, the Activity (Candida albicans [8]) was 25.7% and the MIC (Candida albicans [9]) was 1 µg/mL (≈ 3.27 µM). For the same compound, the Activity (Candida albicans [22]) was 4.1%, the Activity (Candida albicans [10]) was 57.1% and the Activity (Candida albicans [11]) was 0.9%. For the same compound, the MIC (Candida albicans [12]) was 256 µg/mL (≈ 836 µM), the Activity (Candida albicans [13]) was 25.4% and the Activity (Candida albicans [23]) was 1 µg/mL. The MIC (Candida albicans [14]) was 64 µg/mL (≈ 209 µM), the Activity (Candida albicans [16]) was 45.5% and the Activity (Candida albicans [17]) was 25.7%. For the same compound, the Activity (Candida albicans [18]) was 25%, the MIC (Candida albicans [24]) was 0.5 µg/mL and the Activity (Candida albicans [25]) was 9.4%. It also gave an MIC (Candida albicans [19]) of 256 µg/mL (≈ 836 µM), an Activity (Candida albicans [20]) of 25% and an MIC (Candida albicans [26]) of 16 µg/mL. The MIC (Candida albicans [27]) was 1 µg/mL and the Activity (Candida albicans [28]) was 5.5%.
Compound `CCC(C)n1ncn(-c2ccc(N3CCN(c4ccc(OCC5COC(Cn6cncn6)(c6ccc(Cl)cc6Cl)O5)cc4)CC3)cc2)c1=O` (stereo unspecified) [ITRACONAZOLE] has an Activity (Candida albicans [8]) of 16.7%, an MIC (Candida albicans [9]) of 0.0625 µg/mL (≈ 0.0886 µM) and an Activity (Candida albicans [10]) of 25%. It also gave an Activity (Candida albicans [11]) of 8.3%, an MIC (Candida albicans [12]) of 16 µg/mL (≈ 22.7 µM) and an Activity (Candida albicans [13]) of 38%. For the same compound, the MIC (Candida albicans [14]) was 2 µg/mL (≈ 2.83 µM), the Activity (Candida albicans [15]) was 50% and the Activity (Candida albicans [16]) was 33%. The Activity (Candida albicans [17]) was 16.7%, the Activity (Candida albicans [18]) was 29% and the MIC (Candida albicans [19]) was 16 µg/mL (≈ 22.7 µM). For the same compound, the Activity (Candida albicans [20]) was 29%.
Compound `CC(=O)N1CCN(c2ccc(OCC3COC(Cn4ccnc4)(c4ccc(Cl)cc4Cl)O3)cc2)CC1` (stereo unspecified) [KETOCONAZOLE] has an Activity (Candida albicans [8]) of 20.3%, an MIC (Candida albicans [9]) of 0.0625 µg/mL (≈ 0.118 µM) and an Activity (Candida albicans [10]) of 24.4%. For the same compound, the Activity (Candida albicans [11]) was 10.2%, the MIC (Candida albicans [12]) was 16 µg/mL (≈ 30.1 µM) and the Activity (Candida albicans [13]) was 37.2%. The MIC (Candida albicans [14]) was 1 µg/mL (≈ 1.88 µM), the Activity (Candida albicans [15]) was 45.1% and the Activity (Candida albicans [16]) was 36.4%. For the same compound, the Activity (Candida albicans [17]) was 20.3%, the Activity (Candida albicans [18]) was 26.4% and the MIC (Candida albicans [19]) was 16 µg/mL (≈ 30.1 µM). For the same compound, the Activity (Candida albicans [20]) was 26.4%.
`C[C@@H](c1ncncc1F)[C@](O)(Cn1cncn1)c1ccc(F)cc1F` [VORICONAZOLE] was tested, and the Activity (Candida albicans [8]) was 29.5%, the MIC (Candida albicans [9]) was 0.0625 µg/mL (≈ 0.179 µM) and the Activity (Candida albicans [10]) was 27.4%. The Activity (Candida albicans [11]) was 9.4%, the MIC (Candida albicans [12]) was 16 µg/mL (≈ 45.8 µM) and the Activity (Candida albicans [13]) was 28.6%. It also gave an MIC (Candida albicans [23]; Candida albicans, isolate 6, 48 h) of under 0.0625 µg/mL, an MIC (Candida albicans [14]) of 8 µg/mL (≈ 22.9 µM) and an Activity (Candida albicans [15]) of 10.4%. For the same compound, the Activity (Candida albicans [16]) was 47.3%, the Activity (Candida albicans [17]) was 29.5% and the Activity (Candida albicans [29]) was 3.4%. For the same compound, the Activity (Candida albicans [18]) was 24.1%, the MIC (Candida albicans [24]) was under 0.0625 µg/mL and the Activity (Candida albicans [25]) was 12.7%. The MIC (Candida albicans [19]) was 16 µg/mL (≈ 45.8 µM), the Activity (Candida albicans [20]) was 24.1% and the MIC (Candida albicans [26]) was 4 µg/mL. For the same compound, the MIC (Candida albicans [27]) was under 0.0625 µg/mL and the Activity (Candida albicans [28]) was 7.2%.
